Converted amounts (≈) assume the structure as drawn.
Columns and labels:
Format in all cases: functional
Bacteroides fragilis = experiment: Antimicrobial activity against Bacteroides fragilis under anaerobic conditions after 44 hrs by CLSI-M11-47 protocol based agar dilution method
Summary of the method: (§1)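 Reference agar dilution per CLSI M11-A7 with plates made on test day. Clinical isolates were stored at −70°C in 20% skim milk, subcultured twice, and 48-h cell paste was suspended in brucella broth to 0.5 McFarland. About 10^5 CFU/spot was applied with a Steers replicator. Plates were incubated 44 h at 37°C anaerobically. MIC was the lowest concentration giving complete inhibition or marked growth reduction versus the drug-free control.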

[1] = test system: Parabacteroides distasonis; experiment: Antimicrobial activity against Bacteroides distasonis under anaerobic conditions after 44 hrs by CLSI-M11-47 protocol based agar dilution method; summary of the method: as §1
Prevotella intermedia = experiment: Antimicrobial activity against Prevotella intermedia under anaerobic conditions after 44 hrs by CLSI-M11-47 protocol based agar dilution method
Summary of the method: (§2)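 Clinical isolates were stored at −70°C in 20% skim milk and identified phenotypically or by partial 16S rRNA sequencing. Each strain was subcultured twice from frozen stock. Cell paste from 48-h cultures was suspended in brucella broth to a 0.5 McFarland standard. About 10^5 CFU per spot were applied by Steers replicator to agar dilution plates prepared on the day of testing. Plates were incubated 44 h at 37°C in an anaerobic chamber. MIC was taken as the lowest concentration giving complete inhibition or marked reduction of growth versus the drug-free control.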

Prevotella corporis = experiment: Antimicrobial activity against Prevotella corporis under anaerobic conditions after 44 hrs by CLSI-M11-47 protocol based agar dilution method; summary of the method: as §2
Prevotella denticola = experiment: Antimicrobial activity against Prevotella denticola under anaerobic conditions after 44 hrs by CLSI-M11-47 protocol based agar dilution method; summary of the method: as §2
Hoylesella loescheii = experiment: Antimicrobial activity against Prevotella loescheii under anaerobic conditions after 44 hrs by CLSI-M11-47 protocol based agar dilution method; summary of the method: as §2
Prevotella tannerae = experiment: Antimicrobial activity against Prevotella tannerae under anaerobic conditions after 44 hrs by CLSI-M11-47 protocol based agar dilution method; details: Alloprevotella tannerae; summary of the method: as §2
Fusobacterium nucleatum = experiment: Antimicrobial activity against Fusobacterium nucleatum under anaerobic conditions after 44 hrs by CLSI-M11-47 protocol based agar dilution method; summary of the method: as §2
[2] = test system: Fusobacterium necrophorum; experiment: Antimicrobial activity against Fusobacterium necrophorum under anaerobic conditions after 44 hrs by CLSI-M11-47 protocol based agar dilution method; summary of the method: as §1
Finegoldia magna = experiment: Antimicrobial activity against Finegoldia magna under anaerobic conditions after 44 hrs by CLSI-M11-47 protocol based agar dilution method; summary of the method: as §1
Parvimonas micra = experiment: Antimicrobial activity against Parvimonas micra under anaerobic conditions after 44 hrs by CLSI-M11-47 protocol based agar dilution method; summary of the method: as §2
Anaerococcus vaginalis = experiment: Antimicrobial activity against Anaerococcus vaginalis under anaerobic conditions after 44 hrs by CLSI-M11-47 protocol based agar dilution method; summary of the method: as §1
Anaerococcus = experiment: Antimicrobial activity against Anaerococcus sp. under anaerobic conditions after 44 hrs by CLSI-M11-47 protocol based agar dilution method; summary of the method: as §1
Gemella morbillorum = experiment: Antimicrobial activity against Gemella morbillorum under anaerobic conditions after 44 hrs by CLSI-M11-47 protocol based agar dilution method; summary of the method: as §2
Gemella sanguinis = experiment: Antimicrobial activity against Gemella sanguinis under anaerobic conditions after 44 hrs by CLSI-M11-47 protocol based agar dilution method; summary of the method: as §2
Schaalia meyeri = experiment: Antimicrobial activity against Actinomyces meyeri under anaerobic conditions after 44 hrs by CLSI-M11-47 protocol based agar dilution method; summary of the method: as §1
Schaalia odontolytica = experiment: Antimicrobial activity against Actinomyces odontolyticus under anaerobic conditions after 44 hrs by CLSI-M11-47 protocol based agar dilution method; summary of the method: as §1
Actinomyces turicensis = experiment: Antimicrobial activity against Actinomyces turicensis under anaerobic conditions after 44 hrs by CLSI-M11-47 protocol based agar dilution method; details: Schaalia turicensis; summary of the method: as §1
Atopobium parvulum = experiment: Antimicrobial activity against Atopobium parvulum under anaerobic conditions after 44 hrs by CLSI-M11-47 protocol based agar dilution method; details: Lancefieldella parvula; summary of the method: as §1
Eubacterium saburreum = experiment: Antimicrobial activity against Eubacterium saburreum under anaerobic conditions after 44 hrs by CLSI-M11-47 protocol based agar dilution method; details: Lachnoanaerobaculum saburreum; summary of the method: as §1
Mogibacterium timidum = experiment: Antimicrobial activity against Mogibacterium timidum under anaerobic conditions after 44 hrs by CLSI-M11-47 protocol based agar dilution method; summary of the method: as §2
Slackia exigua = experiment: Antimicrobial activity against Slackia exigua under anaerobic conditions after 44 hrs by CLSI-M11-47 protocol based agar dilution method; summary of the method: as §2
Thomasclavelia ramosa = experiment: Antimicrobial activity against Clostridium ramosum under anaerobic conditions after 44 hrs by CLSI-M11-47 protocol based agar dilution method; summary of the method: as §1
[Clostridium] innocuum = Antimicrobial activity against Clostridium […] under anaerobic conditions after 44 hrs by CLSI-M11-47 protocol based agar dilution method; summary of the method: as §1
Clostridium aldenense = experiment: Antimicrobial activity against Clostridium aldenense under anaerobic conditions after 44 hrs by CLSI-M11-47 protocol based agar dilution method; details: Enterocloster aldenensis; summary of the method: as §1
Clostridium bolteae = experiment: Antimicrobial activity against Clostridium bolteae under anaerobic conditions after 44 hrs by CLSI-M11-47 protocol based agar dilution method; details: Enterocloster bolteae; summary of the method: as §1
Clostridium citroniae = experiment: Antimicrobial activity against Clostridium citroniae under anaerobic conditions after 44 hrs by CLSI-M11-47 protocol based agar dilution method; details: Enterocloster citroniae; summary of the method: as §1
Clostridium baratii = experiment: Antimicrobial activity against Clostridium baratii under anaerobic conditions after 44 hrs by CLSI-M11-47 protocol based agar dilution method
[3] = test system: Paraclostridium bifermentans; experiment: Antimicrobial activity against Clostridium bifermentans under anaerobic conditions after 44 hrs by CLSI-M11-47 protocol based agar dilution method; summary of the method: as §1
Clostridium cadaveris = experiment: Antimicrobial activity against Clostridium cadaveris under anaerobic conditions after 44 hrs by CLSI-M11-47 protocol based agar dilution method; summary of the method: as §1
[4] = test system: Clostridium paraputrificum; experiment: Antimicrobial activity against Clostridium paraputrificum under anaerobic conditions after 44 hrs by CLSI-M11-47 protocol based agar dilution method; summary of the method: as §1
Clostridium symbiosum = experiment: Antimicrobial activity against Clostridium symbiosum under anaerobic conditions after 44 hrs by CLSI-M11-47 protocol based agar dilution method; summary of the method: as §1

Q: For `Cc1ncc([N+](=O)[O-])n1CCO` [METRONIDAZOLE], which MIC50 (Bacteroides fragilis) is on record?
A: Its MIC50 is 1 µg/mL (≈ 5.84 µM).

Q: What about the MIC90 (Bacteroides fragilis) of the same compound?
A: Its MIC90 is 2 µg/mL (≈ 11.7 µM).

Q: What about the MIC50 [1] of the same compound?
A: The MIC50 was 1 µg/mL (≈ 5.84 µM).

Q: And the MIC90 [1]?
A: Its MIC90 is 2 µg/mL (≈ 11.7 µM).

Q: What about the MIC50 (Prevotella intermedia) of the same compound?
A: Its MIC50 is 0.25 µg/mL (≈ 1.46 µM).

Q: And the MIC90 (Prevotella intermedia)?
A: The MIC90 was 1 µg/mL (≈ 5.84 µM).

Q: And the MIC50 (Prevotella corporis)?
A: The MIC50 was 0.5 µg/mL (≈ 2.92 µM).

Q: What about the MIC90 (Prevotella corporis) of the same compound?
A: Its MIC90 is 2 µg/mL (≈ 11.7 µM).

Q: And the MIC50 (Prevotella denticola)?
A: The MIC50 was 0.5 µg/mL (≈ 2.92 µM).

Q: What about the MIC90 (Prevotella denticola) of the same compound?
A: The MIC90 was 2 µg/mL (≈ 11.7 µM).

Q: What about the MIC50 (Hoylesella loescheii) of the same compound?
A: Its MIC50 is 0.5 µg/mL (≈ 2.92 µM).

Q: What about the MIC90 (Hoylesella loescheii) of the same compound?
A: Its MIC90 is 2 µg/mL (≈ 11.7 µM).

Q: And the MIC50 (Prevotella tannerae)?
A: The MIC50 was 0.5 µg/mL (≈ 2.92 µM).

Q: And the MIC90 (Prevotella tannerae)?
A: The MIC90 was 2 µg/mL (≈ 11.7 µM).

Q: What about the MIC50 (Fusobacterium nucleatum) of the same compound?
A: Its MIC50 is ≤ 0.03 µg/mL.

Q: What about the MIC90 (Fusobacterium nucleatum) of the same compound?
A: The MIC90 was 0.25 µg/mL (≈ 1.46 µM).

Q: And the MIC50 [2]?
A: The MIC50 was 0.125 µg/mL (≈ 0.73 µM).

Q: What about the MIC90 [2] of the same compound?
A: Its MIC90 is 0.25 µg/mL (≈ 1.46 µM).

Q: What about the MIC50 (Finegoldia magna) of the same compound?
A: The MIC50 was 0.5 µg/mL (≈ 2.92 µM).

Q: And the MIC90 (Finegoldia magna)?
A: Its MIC90 is 1 µg/mL (≈ 5.84 µM).

Q: And the MIC50 (Parvimonas micra)?
A: Its MIC50 is 0.25 µg/mL (≈ 1.46 µM).

Q: And the MIC90 (Parvimonas micra)?
A: Its MIC90 is 0.25 µg/mL (≈ 1.46 µM).

Q: What about the MIC50 (Anaerococcus vaginalis) of the same compound?
A: The MIC50 was 1 µg/mL (≈ 5.84 µM).

Q: And the MIC90 (Anaerococcus vaginalis)?
A: The MIC90 was 4 µg/mL (≈ 23.4 µM).

Q: And the MIC50 (Anaerococcus)?
A: Its MIC50 is 1 µg/mL (≈ 5.84 µM).

Q: And the MIC90 (Anaerococcus)?
A: The MIC90 was 4 µg/mL (≈ 23.4 µM).

Q: What about the MIC50 (Gemella morbillorum) of the same compound?
A: Its MIC50 is 1 µg/mL (≈ 5.84 µM).

Q: And the MIC90 (Gemella morbillorum)?
A: Its MIC90 is 4 µg/mL (≈ 23.4 µM).

Q: And the MIC50 (Gemella sanguinis)?
A: The MIC50 was 1 µg/mL (≈ 5.84 µM).

Q: What about the MIC90 (Gemella sanguinis) of the same compound?
A: The MIC90 was 4 µg/mL (≈ 23.4 µM).

Q: And the MIC50 (Schaalia meyeri)?
A: The MIC50 was > 32 µg/mL.

Q: And the MIC90 (Schaalia meyeri)?
A: Its MIC90 is > 32 µg/mL.

Q: What about the MIC50 (Schaalia odontolytica) of the same compound?
A: Its MIC50 is > 32 µg/mL.

Q: What about the MIC90 (Schaalia odontolytica) of the same compound?
A: Its MIC90 is > 32 µg/mL.

Q: What about the MIC50 (Actinomyces turicensis) of the same compound?
A: Its MIC50 is > 32 µg/mL.

Q: What about the MIC90 (Actinomyces turicensis) of the same compound?
A: Its MIC90 is > 32 µg/mL.

Q: And the MIC50 (Atopobium parvulum)?
A: Its MIC50 is 0.5 µg/mL (≈ 2.92 µM).

Q: And the MIC90 (Atopobium parvulum)?
A: Its MIC90 is 1 µg/mL (≈ 5.84 µM).

Q: What about the MIC50 (Eubacterium saburreum) of the same compound?
A: Its MIC50 is 0.5 µg/mL (≈ 2.92 µM).

Q: What about the MIC90 (Eubacterium saburreum) of the same compound?
A: Its MIC90 is 1 µg/mL (≈ 5.84 µM).

Q: What about the MIC50 (Mogibacterium timidum) of the same compound?
A: The MIC50 was 0.5 µg/mL (≈ 2.92 µM).

Q: What about the MIC90 (Mogibacterium timidum) of the same compound?
A: The MIC90 was 1 µg/mL (≈ 5.84 µM).

Q: And the MIC50 (Slackia exigua)?
A: The MIC50 was 0.5 µg/mL (≈ 2.92 µM).

Q: What about the MIC90 (Slackia exigua) of the same compound?
A: The MIC90 was 1 µg/mL (≈ 5.84 µM).

Q: What about the MIC50 (Thomasclavelia ramosa) of the same compound?
A: Its MIC50 is 1 µg/mL (≈ 5.84 µM).

Q: And the MIC90 (Thomasclavelia ramosa)?
A: Its MIC90 is 1 µg/mL (≈ 5.84 µM).

Q: And the MIC50 ([Clostridium] innocuum)?
A: Its MIC50 is 1 µg/mL (≈ 5.84 µM).

Q: And the MIC90 ([Clostridium] innocuum)?
A: The MIC90 was 4 µg/mL (≈ 23.4 µM).

Q: And the MIC50 (Clostridium aldenense)?
A: Its MIC50 is 0.06 µg/mL (≈ 0.351 µM).

Q: What about the MIC90 (Clostridium aldenense) of the same compound?
A: Its MIC90 is 0.25 µg/mL (≈ 1.46 µM).

Q: And the MIC50 (Clostridium bolteae)?
A: The MIC50 was 0.06 µg/mL (≈ 0.351 µM).

Q: And the MIC90 (Clostridium bolteae)?
A: The MIC90 was 0.25 µg/mL (≈ 1.46 µM).

Q: What about the MIC50 (Clostridium citroniae) of the same compound?
A: The MIC50 was 0.06 µg/mL (≈ 0.351 µM).

Q: And the MIC90 (Clostridium citroniae)?
A: The MIC90 was 0.25 µg/mL (≈ 1.46 µM).

Q: What about the MIC50 (Clostridium baratii) of the same compound?
A: Its MIC50 is 0.5 µg/mL (≈ 2.92 µM).

Q: And the MIC90 (Clostridium baratii)?
A: The MIC90 was 4 µg/mL (≈ 23.4 µM).

Q: And the MIC50 [3]?
A: Its MIC50 is 0.5 µg/mL (≈ 2.92 µM).

Q: And the MIC90 [3]?
A: Its MIC90 is 4 µg/mL (≈ 23.4 µM).

Q: What about the MIC50 (Clostridium cadaveris) of the same compound?
A: The MIC50 was 0.5 µg/mL (≈ 2.92 µM).

Q: And the MIC90 (Clostridium cadaveris)?
A: Its MIC90 is 4 µg/mL (≈ 23.4 µM).

Q: What about the MIC50 [4] of the same compound?
A: Its MIC50 is 0.5 µg/mL (≈ 2.92 µM).

Q: And the MIC90 [4]?
A: Its MIC90 is 4 µg/mL (≈ 23.4 µM).

Q: What about the MIC50 (Clostridium symbiosum) of the same compound?
A: The MIC50 was 0.5 µg/mL (≈ 2.92 µM).

Q: And the MIC90 (Clostridium symbiosum)?
A: The MIC90 was 4 µg/mL (≈ 23.4 µM).
